Calls of active or inactive are those of the source. The rule behind the calls is not given here.
What was measured:
[1] = system: Tyrosine-protein kinase ABL1 (Homo sapiens), P00519 [T315I]; assay: Inhibition of partial length human ABL1 T315I mutant phosphorylation expressed in mammalian system at 1 uM
Summary of the method: (§1)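 Single-point screen within a 97-kinase profiling panel, with the test compound at 1 µM.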

[2] = target: Cyclin-dependent kinase 9 (Homo sapiens) (UniProt P50750); assay: Inhibition of partial length human CDK9 expressed in bacterial system at 1 uM; summary of the method: as §1
Cyclin-dependent kinase 9 (Homo sapiens), sequence (P50750 whole entry): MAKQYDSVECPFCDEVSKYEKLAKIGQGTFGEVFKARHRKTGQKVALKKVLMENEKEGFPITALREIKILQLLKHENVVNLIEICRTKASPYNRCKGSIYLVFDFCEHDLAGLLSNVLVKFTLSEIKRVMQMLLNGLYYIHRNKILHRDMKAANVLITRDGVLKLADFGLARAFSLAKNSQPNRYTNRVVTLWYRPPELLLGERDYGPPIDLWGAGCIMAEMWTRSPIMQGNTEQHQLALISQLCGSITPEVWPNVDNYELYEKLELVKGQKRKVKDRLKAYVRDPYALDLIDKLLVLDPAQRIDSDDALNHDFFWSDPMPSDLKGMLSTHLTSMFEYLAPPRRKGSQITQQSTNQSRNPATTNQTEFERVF

[3] = target: Inhibitor of nuclear factor kappa-B kinase subunit beta (Homo sapiens) (UniProt O14920); assay: Inhibition of partial length human IKKbeta expressed in mammalian system at 1 uM; summary of the method: as §1
Inhibitor of nuclear factor kappa-B kinase subunit beta (Homo sapiens), sequence (O14920 whole entry): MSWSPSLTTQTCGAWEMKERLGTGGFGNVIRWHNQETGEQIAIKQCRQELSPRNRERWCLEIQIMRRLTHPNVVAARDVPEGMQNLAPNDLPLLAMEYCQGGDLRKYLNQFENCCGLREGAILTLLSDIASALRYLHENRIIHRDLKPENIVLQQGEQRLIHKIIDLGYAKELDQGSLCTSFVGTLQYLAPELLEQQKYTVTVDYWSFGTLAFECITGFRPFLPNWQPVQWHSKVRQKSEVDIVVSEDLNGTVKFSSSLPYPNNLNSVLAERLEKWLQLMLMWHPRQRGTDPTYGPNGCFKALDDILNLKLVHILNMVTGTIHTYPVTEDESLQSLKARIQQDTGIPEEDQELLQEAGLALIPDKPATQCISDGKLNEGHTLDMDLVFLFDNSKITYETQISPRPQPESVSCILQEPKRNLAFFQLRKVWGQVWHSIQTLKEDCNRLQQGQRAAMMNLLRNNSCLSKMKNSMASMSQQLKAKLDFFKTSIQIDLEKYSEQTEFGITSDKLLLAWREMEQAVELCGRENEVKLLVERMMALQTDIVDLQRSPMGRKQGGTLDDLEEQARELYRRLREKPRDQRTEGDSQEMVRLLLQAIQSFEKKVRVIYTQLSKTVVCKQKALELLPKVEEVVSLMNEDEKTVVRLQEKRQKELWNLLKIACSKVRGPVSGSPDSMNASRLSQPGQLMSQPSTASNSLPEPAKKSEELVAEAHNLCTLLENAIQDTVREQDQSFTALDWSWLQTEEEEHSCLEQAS

[4] = target: Insulin receptor (Homo sapiens) (UniProt P06213); assay: Inhibition of partial length human INSR expressed in mammalian system at 1 uM; summary of the method: as §1
[5] = target: Mitogen-activated protein kinase 8 (Homo sapiens) (UniProt P45983); assay: Inhibition of partial length human JNK1 expressed in mammalian system at 1 uM; summary of the method: as §1
Mitogen-activated protein kinase 8 (Homo sapiens), sequence (P45983 whole entry): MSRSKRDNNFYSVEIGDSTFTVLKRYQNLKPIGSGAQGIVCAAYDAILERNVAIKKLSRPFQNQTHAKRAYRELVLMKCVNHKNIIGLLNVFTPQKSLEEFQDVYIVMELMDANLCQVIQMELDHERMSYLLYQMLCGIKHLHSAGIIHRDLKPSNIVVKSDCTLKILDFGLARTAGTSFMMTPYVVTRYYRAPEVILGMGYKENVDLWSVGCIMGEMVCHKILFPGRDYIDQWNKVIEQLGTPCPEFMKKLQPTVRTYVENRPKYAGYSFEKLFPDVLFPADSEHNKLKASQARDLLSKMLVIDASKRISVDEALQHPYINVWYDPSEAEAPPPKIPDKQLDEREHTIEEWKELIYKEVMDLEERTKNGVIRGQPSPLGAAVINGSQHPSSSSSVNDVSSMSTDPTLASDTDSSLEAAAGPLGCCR

[6] = system: Mast/stem cell growth factor receptor Kit (Homo sapiens), P10721 [D816V]; assay: Inhibition of partial length human KIT D816V mutant expressed in bacterial system at 1 uM
Mast/stem cell growth factor receptor Kit (Homo sapiens), P10721 [D816V], sequence (P10721 whole entry D816V): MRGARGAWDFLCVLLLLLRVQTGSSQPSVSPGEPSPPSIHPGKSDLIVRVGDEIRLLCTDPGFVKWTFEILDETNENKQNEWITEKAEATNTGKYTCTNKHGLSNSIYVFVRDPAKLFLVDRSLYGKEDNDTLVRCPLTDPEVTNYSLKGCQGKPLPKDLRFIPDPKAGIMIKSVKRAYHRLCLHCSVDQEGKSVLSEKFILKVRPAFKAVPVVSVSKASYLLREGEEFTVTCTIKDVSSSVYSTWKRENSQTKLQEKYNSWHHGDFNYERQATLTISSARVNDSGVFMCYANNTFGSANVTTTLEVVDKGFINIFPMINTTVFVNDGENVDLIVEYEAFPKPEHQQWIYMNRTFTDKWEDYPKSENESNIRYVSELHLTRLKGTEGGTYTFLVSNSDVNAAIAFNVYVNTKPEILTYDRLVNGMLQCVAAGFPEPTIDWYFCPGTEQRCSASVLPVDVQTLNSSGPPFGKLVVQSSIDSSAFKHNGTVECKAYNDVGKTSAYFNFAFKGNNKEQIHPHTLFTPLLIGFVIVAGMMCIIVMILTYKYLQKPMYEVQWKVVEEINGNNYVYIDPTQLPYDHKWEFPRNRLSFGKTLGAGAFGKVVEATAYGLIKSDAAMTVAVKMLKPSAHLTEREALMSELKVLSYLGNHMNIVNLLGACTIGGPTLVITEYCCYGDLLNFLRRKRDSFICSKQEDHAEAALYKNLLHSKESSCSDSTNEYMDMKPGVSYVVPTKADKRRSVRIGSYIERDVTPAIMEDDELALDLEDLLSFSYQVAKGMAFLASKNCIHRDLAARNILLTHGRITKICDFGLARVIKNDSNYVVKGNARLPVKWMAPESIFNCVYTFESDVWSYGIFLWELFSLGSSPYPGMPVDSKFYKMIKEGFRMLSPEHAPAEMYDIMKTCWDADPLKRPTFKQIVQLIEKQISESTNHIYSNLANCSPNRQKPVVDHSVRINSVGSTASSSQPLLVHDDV
Summary of the method: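 Single-concentration screen at 1 µM test concentration, run as part of a commercial binding/activity profiling panel covering 97 kinases.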

[7] = target: MAP kinase-interacting serine/threonine-protein kinase 2 (Homo sapiens) (UniProt Q9HBH9); assay: Inhibition of partial length human MKNK2 expressed in mammalian system at 1 uM
MAP kinase-interacting serine/threonine-protein kinase 2 (Homo sapiens), sequence (Q9HBH9 whole entry, looked up): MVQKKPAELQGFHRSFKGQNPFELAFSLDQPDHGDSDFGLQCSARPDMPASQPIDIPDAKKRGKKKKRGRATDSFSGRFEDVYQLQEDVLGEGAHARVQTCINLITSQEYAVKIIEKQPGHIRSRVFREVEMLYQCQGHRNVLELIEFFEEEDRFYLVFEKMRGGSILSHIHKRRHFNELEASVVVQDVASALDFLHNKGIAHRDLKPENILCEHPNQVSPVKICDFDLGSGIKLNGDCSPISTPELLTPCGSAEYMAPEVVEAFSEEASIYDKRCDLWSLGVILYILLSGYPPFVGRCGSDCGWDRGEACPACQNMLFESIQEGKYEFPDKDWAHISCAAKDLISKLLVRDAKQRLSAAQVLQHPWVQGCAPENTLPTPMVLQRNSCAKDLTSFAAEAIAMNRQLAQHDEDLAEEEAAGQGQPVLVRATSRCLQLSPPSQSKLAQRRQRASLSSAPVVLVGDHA
Summary of the method: (§2)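 Single-concentration screen across a panel of 97 kinases, with the test compound at 1 uM.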

[8] = target: RAF proto-oncogene serine/threonine-protein kinase (Homo sapiens) (UniProt P04049); assay: Inhibition of partial length human RAF1 expressed in bacterial system at 1 uM; summary of the method: as §2
RAF proto-oncogene serine/threonine-protein kinase (Homo sapiens), sequence (P04049 whole entry): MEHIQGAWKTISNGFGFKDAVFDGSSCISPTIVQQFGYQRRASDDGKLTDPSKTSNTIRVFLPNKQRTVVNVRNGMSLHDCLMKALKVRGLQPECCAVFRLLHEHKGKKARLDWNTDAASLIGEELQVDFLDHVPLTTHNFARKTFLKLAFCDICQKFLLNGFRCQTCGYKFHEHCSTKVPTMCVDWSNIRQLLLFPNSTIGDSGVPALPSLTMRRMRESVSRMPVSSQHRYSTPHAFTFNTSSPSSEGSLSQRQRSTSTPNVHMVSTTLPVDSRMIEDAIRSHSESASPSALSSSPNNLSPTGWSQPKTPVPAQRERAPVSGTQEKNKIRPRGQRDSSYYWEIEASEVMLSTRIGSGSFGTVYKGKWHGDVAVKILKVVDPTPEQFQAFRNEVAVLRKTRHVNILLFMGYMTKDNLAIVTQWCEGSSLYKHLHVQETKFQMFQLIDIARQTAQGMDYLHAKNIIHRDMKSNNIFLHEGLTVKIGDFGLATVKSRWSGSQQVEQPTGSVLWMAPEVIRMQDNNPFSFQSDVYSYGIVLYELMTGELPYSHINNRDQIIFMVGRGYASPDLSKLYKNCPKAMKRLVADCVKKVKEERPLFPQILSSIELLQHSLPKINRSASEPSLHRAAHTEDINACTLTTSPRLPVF

[9] = target: Proto-oncogene tyrosine-protein kinase receptor Ret (Homo sapiens) (UniProt P07949); assay: Inhibition of partial length human RET expressed in bacterial system at 1 uM; summary of the method: as §2
Proto-oncogene tyrosine-protein kinase receptor Ret (Homo sapiens), sequence (P07949 whole entry): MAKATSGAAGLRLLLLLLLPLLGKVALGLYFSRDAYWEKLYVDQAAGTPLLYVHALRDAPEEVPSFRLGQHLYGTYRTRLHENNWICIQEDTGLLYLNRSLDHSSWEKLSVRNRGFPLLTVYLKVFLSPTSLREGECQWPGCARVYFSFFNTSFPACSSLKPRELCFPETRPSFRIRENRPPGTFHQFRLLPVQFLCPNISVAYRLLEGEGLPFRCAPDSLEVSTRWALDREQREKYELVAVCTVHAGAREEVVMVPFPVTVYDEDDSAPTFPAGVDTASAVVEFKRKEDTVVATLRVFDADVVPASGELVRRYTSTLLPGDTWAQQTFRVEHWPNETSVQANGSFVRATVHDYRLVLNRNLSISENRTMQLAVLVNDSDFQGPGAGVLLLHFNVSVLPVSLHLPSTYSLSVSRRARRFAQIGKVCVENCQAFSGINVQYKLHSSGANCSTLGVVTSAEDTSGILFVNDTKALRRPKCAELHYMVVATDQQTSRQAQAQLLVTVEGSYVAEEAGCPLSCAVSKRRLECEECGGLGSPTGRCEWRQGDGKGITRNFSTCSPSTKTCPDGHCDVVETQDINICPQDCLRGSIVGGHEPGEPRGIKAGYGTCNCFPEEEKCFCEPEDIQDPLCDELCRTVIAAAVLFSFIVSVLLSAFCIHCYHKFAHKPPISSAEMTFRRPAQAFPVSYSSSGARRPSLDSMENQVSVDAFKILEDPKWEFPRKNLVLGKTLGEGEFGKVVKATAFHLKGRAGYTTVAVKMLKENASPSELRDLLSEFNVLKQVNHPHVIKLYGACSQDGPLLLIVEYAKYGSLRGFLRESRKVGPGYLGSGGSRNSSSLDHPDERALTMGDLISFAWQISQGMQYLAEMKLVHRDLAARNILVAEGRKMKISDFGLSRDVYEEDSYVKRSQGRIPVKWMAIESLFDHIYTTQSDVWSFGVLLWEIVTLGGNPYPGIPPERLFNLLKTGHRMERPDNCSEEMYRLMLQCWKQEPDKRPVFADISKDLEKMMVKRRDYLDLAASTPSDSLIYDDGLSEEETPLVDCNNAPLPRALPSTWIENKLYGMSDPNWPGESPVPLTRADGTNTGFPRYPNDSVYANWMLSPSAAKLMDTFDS

[10] = Half life in mouse liver microsomes; format: ADME
Summary of the method: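 Incubated with human or mouse liver microsomes; the read-out was intrinsic clearance alongside half-life, given in hours.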

NCI-H460 = assay: Antiproliferative activity against human NCI-H460 cells assessed as change in phenotypic response measured after prolonged treatment; format: functional, cell-based
HeLa = assay: Antiproliferative activity against human HeLa cells assessed as change in phenotypic response measured after prolonged treatment; format: functional, cell-based
BJ = assay: Cytotoxicity against human BJ cells assessed as change in phenotypic response up to 50 uM; format: cell-based
MRC5 = assay: Cytotoxicity against human MRC5 cells assessed as change in phenotypic response up to 50 uM; format: cell-based
UOK 262 = assay: Antiproliferative activity against human UOK 262 cells assessed as change in phenotypic response measured after prolonged treatment; format: functional, cell-based

With `Cc1cnc(N)nc1OCC(C)(C)CO` as the compound, how does the inhibition [1] read?
Its inhibition is “inactive”.

And the inhibition [2]?
Its inhibition is “inactive”.

What about the inhibition [3] of the same compound?
The inhibition was “inactive”.

And the inhibition [4]?
The inhibition was “inactive”.

And the inhibition [5]?
Its inhibition is “inactive”.

And the inhibition [6]?
Its inhibition is “inactive”.

What about the inhibition [7] of the same compound?
The inhibition was “inactive”.

And the inhibition [8]?
Its inhibition is “inactive”.

What about the inhibition [9] of the same compound?
The inhibition was “inactive”.

What about the half-life [10] of the same compound?
The half-life was 1.5 h.

And the Activity (NCI-H460)?
Its Activity is “inactive”.

What about the Activity (HeLa) of the same compound?
The Activity was “inactive”.

And the Activity (BJ)?
Its Activity is “Non-toxic”.

And the Activity (MRC5)?
Its Activity is “Non-toxic”.

And the Activity (UOK 262)?
The Activity was “inactive”.
